Results: the EternaBench riboswitch data

Test system: MS2 coat protein
Assay: apparent Kd, MS2 coat protein; higher = weaker binding; RNA-MaP array; FMN 200 µM where present
Method in brief: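 On Illumina sequencing-chip clusters, designs were transcribed by stalled E. coli RNA polymerase and titrated with SNAP-549-labelled MS2 coat protein (0.7 or 1.5 nM, doubling to 3 µM), without and then with constant ligand, in 100 mM Tris-HCl pH 7.5, 80 mM KCl, 4 mM MgCl2, BSA, DTT, yeast tRNA and Tween-20. Apparent Kd is the median of filtered per-cluster curve fits to green signal normalised to red-channel RNA signal and control-cluster median Fmax.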

[1] = designed as: OFF switch for flavin mononucleotide, no ligand
[2] = ligand present: flavin mononucleotide, designed as: OFF switch for flavin mononucleotide
[3] = designed as: ON switch for flavin mononucleotide, no ligand
[4] = ligand present: flavin mononucleotide, designed as: ON switch for flavin mononucleotide

Row | Sequence | apparent Kd [1] | apparent Kd [2] | apparent Kd [3] | apparent Kd [4]
1 | GUAAAGUGAGGAUAUGCUGGAGGUGUAUUCUACGUGUCGAAACAUGAGGAUCACCCAUGUAGAAGGCACGGGCG | 10.2 nM | 13.1 nM |  | 
2 | ACAUUGUGAGGAUAUCCGAAGAAGGUCCGGAAGGUUCGGGUGGAGAAGGCACAUGAGGAUCACCCAUGUGUGGG | 51.8 nM | 137 nM |  | 
3 | AAACCACAUGAGGAUCACCCAUGUGAGGAUAUGAUACUAUGUACUUCGGUACAUAGUAUCAGAAGGCAUAUGAA | 24.6 nM | 25.1 nM |  | 
4 | UCGAGGUCAGGAUAUACAUGAGGAUCACCCAUGUUGAGAGAAGGUAGGAAAAGAGUAGGUAGAAGGGACGAGAG | 33.7 nM | 33.8 nM |  | 
5 | GGAUGACAAAGUCAUCCUAUUCGAACAUGAGGAUCACCCAUGUAGGAUAUGCAACUCAAAGAGUUGCAGAAGGACAUGUGCCUU | 30.9 nM | 153 nM |  | 
6 | ACUGGUCAAGGAUAUACAAUCGUGCUUCGGCACGUAAGAUCACAUGAGGAUCACCCAUGUAGAAGGUGACCAGU | 38.6 nM | 470 nM |  | 
7 | CACUGCAUGUAAGGAUAUCGACUGGAUAACAGUCGAGAAGGUACAUGAGGAUCACCCAUGUAAAUAAUAAUAAAUAAAGCAGUG | 15.1 nM | 25.1 nM |  | 
8 | AUAUGAUAGAUAGGAUAUACUAUGGUUGAAGAAGUAGAAGGAUCAAUAGGGAAAUGUACAUGAGGAUCACCCAUGUUAUGGAUU |  |  | 29.7 nM | 26.9 nM
9 | CAGGGUAGAGGAUAUACGUAGGUACAGAUCUGUGUGAUCCUACAUGAGGAUCACCCAUGUAGAAGGCUAGCCUG | 356 nM | 39.4 nM |  | 
10 | GCUAUCGUUGUAGGAUAUGCUUGCCAAAGGCGAGCAGAAGGACAUGAGGAUCACCCAUGUCAGUGGUUGAAGAGAAGAGAUGGC | 27 nM | 61.5 nM |  | 
11 | GACUCGAAUGUAGGAUAUGCUGAGGAAUACUCAGCAGAAGGACAUGAGGAUCACCCAUGUCAAUGAGUGAAUAAUAAACGAGUC | 29.2 nM | 224 nM |  | 
12 | CCCGUGUUAGGAUAUACGGCACACCCACAAACGGGUAUAUAGUAGAAGGAACAUGAGGAUCACCCAUGUAAAAC | 20.2 nM | 46.5 nM |  | 
13 | UUUAAAGGCACAUGAGGAUCACCCAUGUCCGGUACUAACAGACAGGAUAUGCAAGAUCCACUCAUGCAGAAGGGUCUGGCUUUU |  |  | 463 nM | 79.7 nM
14 | UUUAUUUUUAGAGGAUAUAUUGUGUGUGAGAGAAUAGAAGGCUAAACAUACAUGAACAUGAGGAUCACCCAUGUCACCCAUGUU |  |  | 78.2 nM | 54.9 nM
15 | AAGGUACAUGAGGAUCACCCAUGUGGGUCGGUCGCAGGAUAUCGCCGUUGGCCCUGGCGGCGAGAAGGGUGCCGAA |  |  | 375 nM | 61.1 nM
16 | CGCUAAUUAAUUAUAUUAAUUAUACAGGAUAUGUAACAUGAGGAUCACCCAUGUAUUCAAUGUAAACAGAAGGGUAUAUUAGCG | 10.7 nM | 16.2 nM |  | 
17 | GAUUAACAUGAGGAUCACCCAUGUGAGGAUAUGGAAUGGCUCAUUUUUUGAUUCCCGUCUAGAAGGCACAUCUU | 71.8 nM | 83.8 nM |  | 
18 | ACAUGCAUAGCGAUAUGAUCGAGAGAUCAUGUCGCUAAAGUUAGAAGGACAUGAGGAUCACCCAUGUAGGAUAUGGGAGCAUGA |  |  | 43.1 nM | 9.96 nM
19 | GUUGUAAUGUCAGGAUAUAUAAUAAGUCAUACAGUAGAAGGGAUAAUUAUACUCAUGUACAUGAGGAUCACCCAUGUUAAAUAG |  |  | 63.6 nM | 37.9 nM
20 | UGUCGGAGCAGAGGAUAUUACAUGAGGAUCACCCAUGUGGAAGAACCAAGCUGGAAACAGCAAUGUAAGAAGGCUGCUCCGACA | 1010 nM | 467 nM |  | 
21 | UAUAUAUAGUAAGGAUAUGUAAUAAUUUUAUAAACAGAAGGUACUGACAUGAGGAUCACCCAUGUUUUAGUGUGGGCAUGUAGA | 83.9 nM | 151 nM |  | 
22 | CAGGUAGACUGAGGAUAUACAUACCAUCAGCUAGUCUAUCUAGCUGUCACAUGAGGAUCACCCAUGUAGAAGGCAGUCUGCCUG | 30.5 nM | 122 nM |  | 
23 | UGCCGUAGAGGAUAUACAUUGAAUUAGAUUCAUGUAAAACUACAUGAGGAUCACCCAUGUAGAAGGCUAUGGCU | 16.6 nM | 24.5 nM |  | 
24 | GGACGUGACAUUAACAUGAGGAUCACCCAUGUCAAAAGACAUGAGGAUAUGGAUCCGAAAAGGAUCCAGAAGGCAUGCACGUCC |  |  | 587 nM | 37.1 nM

Row | Sequence | apparent Kd [1] | apparent Kd [2] | apparent Kd [3] | apparent Kd [4]
25 | UUUACUUACGAAGGAUAUGGUUACAUGAGGAUCACCCAUGUAUGUAUAAUGAUCUAGUAUUUUAACCAGAAGGUCGUGAUUAUU | 39.3 nM | 64.6 nM |  | 
26 | AACAAACAUGAGGAUCACCCAUGUCAGGAUAUCCGAAAUAAAGAAACAAUAAUAAUAAGGAGAAGGGACUAAAU | 53.5 nM | 55.5 nM |  | 
27 | GGACGGAAAGUGAGGAUAUGCUCUACCUCGGUAGAGCAGAAGGCACAUGAGGAUCACCCAUGUGAUUGCUGUUC | 27.1 nM | 261 nM |  | 
28 | UAGACACUUACAGGAUAUAGGGCAGAGGGUGCCCUAGAAGGGUGAACAUGAGGAUCACCCAUGUAUGUGUCUGAUUAGAAGGCA |  |  | 36.2 nM | 69.4 nM
29 | UUUUAACAUGAGGAUCACCCAUGUGAGGAUAUCGAAAUUUAUAUUUAUAUUUAUUAAUCGAGAAGGCACAUUUU | 132 nM | 162 nM |  | 
30 | AUCAGCUGGUCAGGAUAUACGUCACUGCGUCAGCAGUGUGGUAAGAUCACAUGAGGAUCACCCAUGUAGAAGGGACGAGCUGAU | 14.5 nM | 286 nM |  | 
31 | GUUAUAAUUGAAGGAUAUCUAUAUCCAACAUGAGGAUCACCCAUGUUGAGGAUCACCCAUGUAAAGGAGAAGGUUAAUUAUAAU |  |  | 84.2 nM | 25.2 nM
32 | UAUAAAUACAUUAACAUGAGGAUCACCCAUGUCAAAAGACAUGAGGAUAUGCAUCCUAAUUGGAUGCAGAAGGCAUGUAUAAUU |  |  | 174 nM | 16.9 nM
33 | UUAUUUAUACAAGGAUAUCUAUUGUUAAUUCGACUUACAUGAGGAUCACCCAUGUUUUUAUGUUUAGAGAAGGUGUAUUUUCAG |  |  | 90.4 nM | 51.9 nM
34 | AAAAAGUGAGGAUAUACGGUGUGGAGUAGACACAACCAGACGUAGAAGGCACAUGAGGAUCACCCAUGUCCAAA | 24.1 nM | 21.4 nM |  | 
35 | AAGGUGUUAGGAUAUCGUAGUUUGAGGCAGACGGGAUUUUGCGAGAAGGAACAUGAGGAUCACCCAUGUAGGAU | 27.2 nM | 30.4 nM |  | 
36 | UCAUGCAUAGCGAUAUGAUCGAGAGAUCAUGUCGCUAAAUUUAGAAGGACAUGAGGAUCACCCAUGUAGGAUAUGGGAGCAUGC |  |  | 419 nM | 59.3 nM
37 | AUACUGAGCGUAAAUUACCUGAACAUGAGGAUCACCCAUGUGGAGGAUAUUGACCUAGCAAAGCUCGAGAAGGCCACUGGGAUG | 32.3 nM | 18.7 nM |  | 
38 | AUCAGCUCGUCAGGAUAUACGUCACUGCUUCGGCAGUGUGGUAAGAUCACAUGAGGAUCACCCAUGUAGAAGGGACGAGCUGAU | 38.4 nM | 754 nM |  | 
39 | GGAUCGUAUGUCAGGAUAUACCACUGGAUACAGUGGUAGAAGGGACAUGAGGAUCACCCAUGUCCUAUCGAUCC | 13 nM | 16.6 nM |  | 
40 | GUAGCACAUGAAAAUAUAACAUGAGGAUCACCCAUGUGUUAUGAGGAUAUGGAUGUGAAGUUAAUCCAGAAGGCAUUAUGCUAC |  |  | 21.5 nM | 11.7 nM
41 | CCACAGAUAGGAUAUACUGGGUGGGAUAAAUAUUUCCUGUGACAUGAGGAUCACCCAUGUAGAAGGAUCACAAG | 38.2 nM | 42.4 nM |  | 
42 | AAUUAACUCACAGGAUAUAGCAGAGGUCGAGUGUACUUACAGGCGACGAGGCUAGAAGGGUGACCACAUGAGGAUCACCCAUGU |  |  | 621 nM | 103 nM
43 | GCAGACGUAGUGAGGAUAUGCUCUACCUCGGUAGAGCAGAAGGCACAUGAGGAUCACCCAUGUGGCUCCUCUGC | 16.2 nM | 25.1 nM |  | 
44 | UUCAUGUGAGGAUAUGUGAUCUGCUUUCUGUGUAGAUGAUCACAGAAGGCACAUGAGGAUCACCCAUGUAGAUC | 103 nM | 79.4 nM |  | 
45 | CGAUAUAUGAAGGGCGAAAACGCACAUGAGGAUCACCCAUGUAGAAGGCGAUCCGCAACGCGGAUCGAGGAUAUAUAGUAUACA | 21.1 nM | 23 nM |  | 
46 | GGACGACACAUGAACAUGAGGAUCACCCAUGUAACUAGACAUGAGGAUAUGGAUCCUAAUUGGAUCCAGAAGGCAUGGUCGUCC |  |  | 179 nM | 31.7 nM
47 | AAAACGAUGUGAGGAUAUCACCGCUGUGACGGCUGAGAAGGCACAUGAGGAUCACCCAUGUGCAGGCGUGUGUGGGUAAUCCUA | 109 nM | 94.8 nM |  | 
48 | AAAAUGUCAGGAUAUGCGAAGGCGUCUGACGGACGAGGAUUGCAGAAGGGACAUGAGGAUCACCCAUGUAAAAA | 54.5 nM | 138 nM |  | 
